M5 PAM = positive allosteric modulators of human muscarinic M5 receptor. activation, % at 3 µM. 360,000 compounds, 0.3% hits. CHO-K1 hM5, Fluo-8 calcium, ACh EC20 PAM; 0% = ACh EC20, 100% = ACh EC100;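 active = activation above the run cutoff, the mean activation of all test compounds plus 3 SD, cut at about 18% in these data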
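Replicates: One well per compound, no replicates | System: Human M5 receptor in CHO-K1 cells | Benchmarks: Low control EC20 acetylcholine (0%), high control EC100 acetylcholine (100%) | Probe or stimulus: Acetylcholine, EC20 level | Times: Fluo-8 loading 80 min at 37 °C plus 30 min room temperature | Signal: Intracellular calcium via Fluo-8 fluorescence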
CHRM4 antagonist = antagonists of human muscarinic M4 receptor (CHRM4); P08173; CHO-hM4 cells, ACh EC80, Fluo-8 calcium fluorescence; inhibition, % at 3 µM; 360,000 compounds, 0.73% hits;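 active = inhibition above its plate's cutoff, the mean inhibition of sample wells plus 3 SD, cut at about 27% in these data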
Target sequence (P08173 whole entry, looked up): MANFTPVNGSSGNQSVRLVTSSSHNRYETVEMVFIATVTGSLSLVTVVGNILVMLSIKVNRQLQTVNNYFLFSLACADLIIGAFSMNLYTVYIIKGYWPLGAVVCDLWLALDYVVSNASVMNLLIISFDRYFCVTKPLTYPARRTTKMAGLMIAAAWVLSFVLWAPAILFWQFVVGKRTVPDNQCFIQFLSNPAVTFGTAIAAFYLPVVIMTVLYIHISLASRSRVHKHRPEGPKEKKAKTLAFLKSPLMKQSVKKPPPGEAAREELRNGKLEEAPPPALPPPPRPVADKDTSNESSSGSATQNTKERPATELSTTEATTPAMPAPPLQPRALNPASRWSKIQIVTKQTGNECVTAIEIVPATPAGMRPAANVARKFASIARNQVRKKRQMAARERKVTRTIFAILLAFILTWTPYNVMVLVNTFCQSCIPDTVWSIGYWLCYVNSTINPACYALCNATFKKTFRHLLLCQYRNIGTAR
M4 PAM = positive allosteric modulators of human muscarinic M4 receptor; P08173; CHO-K1 hM4/Gqi5, Fluo-8 calcium fluorescence, ACh EC20; 0% = ACh EC20, 100% = maximal ACh; activation, % at 3 µM; 360,000 compounds, 0.4% hits;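 active = activation above its plate's cutoff, the mean activation of sample wells plus 3 SD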
M5 ag = CHRM5 agonism in calcium assay. 360,000 compounds, 0.19% hits. CHO-K1 hM5 cells, Fluo-8 calcium fluorescence; 0% DMSO wells, 100% maximal acetylcholine response. AID 624037. activation, % at 3 µM. P08912;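 active = activation above the run's mean over test compounds plus 3 SD, cut at about 23% in these data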;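 also: signal is peak over basal fluorescence ratio across the kinetic read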
CHRM4 agonist = agonists of human muscarinic M4 receptor (CHRM4). CHO-K1 hM4/Gqi5, Fluo-8 calcium fluorescence; vehicle 0%, full acetylcholine response 100%. activation, % at 3 µM. 360,000 compounds, 0.14% hits. P08173;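 active = activation above the run mean over all test wells plus 3 SD, cut at about 32% in these data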;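 also: peak over basal fluorescence ratio per well then scaled between controls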
M5 antag = blocks acetylcholine activation of human M5 receptor. P08912. CHO-hM5 cells, Fluo-8 calcium fluorescence, ACh EC80. inhibition, % at 3 µM. 360,000 compounds, 0.59% hits. AID 624040;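 active = inhibition above a per-plate cutoff, the mean of that plate's test compounds plus 3 SD, cut at about 27% in these data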
Numbers stand for hits; i = inactive. Most compounds without a hit are left out; they make up all but 1.9% or so of the library.

SMILES | M5 PAM | CHRM4 antagonist | M4 PAM | M5 ag | CHRM4 agonist | M5 antag
CC(C)c1cc(C(=O)NCc2ccc(F)cc2)c(N)s1 | 18.4 | i | i | i | i | i
COc1cc(NC(=O)CN(C)S(=O)(=O)c2ccc(C)cc2)cc(OC)c1 | i | i | 18 | i | i | i
CCOc1ccc(NS(=O)(=O)c2ccc(NC(=S)NC(=O)CC(C)C)cc2)cc1 | i | i | i | i | i | i
C=CCN1C=CC(=CC=C(C#N)C#N)C=C1 | i | i | i | 27.9 | i | i
CC1CC(C)CN(C(=O)c2cccc(S(=O)(=O)NCc3ccccc3)c2)C1 (stereo not drawn) | i | i | i | i | i | i
CCS(=O)(=O)N1CCC(NC(=O)C(Cc2cccc(OC)c2OC)NC(C)=O)CC1 (stereo not drawn) | i | i | 17.5 | i | i | i
Cc1c(N=Cc2c(O)n(C)c(=O)c3ccccc23)c(=O)n(-c2ccccc2)n1C | i | i | i | i | i | i
O=C(Nc1ccn(CCCN2CCN(c3ccccn3)CC2)c(=O)n1)OCc1ccccc1 | i | i | i | i | i | i
COc1cccc(CN2CCNC(=O)C2CC(=O)N(C)CC2CCOCC2)c1OC (stereo not drawn) | i | i | i | i | i | i
CCOC(=O)c1c(C)nc2sc3c(=O)n(-c4ccc(C)cc4)cnc3c2c1-c1ccc(OC)cc1 | i | i | i | i | i | i
Cc1ccc(NC(=O)c2sc3nc(C)cc(C)c3c2N)cc1 | i | i | 15.6 | i | i | i
C[C@@H]1CC[C@]2(O[C@H](CCO)C[C@@H](O)[C@@H]2O)O1 | 25 | i | i | i | i | i
O=c1c(O)c(-c2cccs2)oc2ccccc12 | i | i | i | i | i | i
CCCCN1C(=N)N([C@@H](C)CN2CCC[C@H]2CN2C(N)=NC[C@H]2CC(C)C)C[C@H]1Cc1ccccc1 | i | i | i | i | i | 33.1
COc1ccccc1CC(=O)N1CCC(CCC(=O)NC2CC2)CC1 | i | i | i | i | i | i
CN(C)C(=O)C12CCC(C)(C(=O)C1Br)C2(C)C (stereo not drawn) | i | i | i | i | i | i
CCN(CC)c1nc2c(c(=O)n(C)c(=O)n2C)n1CCCc1ccccc1 | i | i | i | i | i | i
O=C(CN1CCCC1)N1c2ccccc2Sc2ccc(C(F)(F)F)cc21 | i | 95.1 | i | i | i | 98.8
COc1ccc(-n2c(-c3ccc(Cl)cc3)c[n+]3c2CCc2ccccc2-3)cc1 | i | i | i | i | i | i
COc1ccc(S(=O)(=O)N2CCCC(C(=O)NCCN3CCOCC3)C2)cc1C (stereo not drawn) | i | i | i | i | i | i
CCCN(CCC)C(=O)c1ccc2c(c1)S(=O)(=O)c1ccccc1C2=O | i | i | i | i | i | 30
CCCCC(=O)Nc1nc2c(s1)COc1ccccc1-2 | i | i | i | i | i | i
Clc1ccc2c(c1)-c1[nH]ncc1CS2 | i | i | i | i | i | i
Cc1cc(C)n(-c2ccc(C(=O)Nc3cccc(S(=O)(=O)N(C)C)c3)cc2)n1 | i | i | i | i | i | i
Cc1cc(C)nc(/N=C(\N)Nc2ccc(S(=O)(=O)O)cc2)n1 | i | i | i | i | i | i
SMILES | M5 PAM | CHRM4 antagonist | M4 PAM | M5 ag | CHRM4 agonist | M5 antag
CCOC(=O)CC1=Nc2ccccc2NC(=O)C1 | i | 26.7 | i | i | i | i
CN(C)CCCNCCCNC(=O)c1ccccn1 | i | i | i | i | i | i
COCCn1c(=NC(=O)C2COc3ccccc3O2)sc2cc(S(N)(=O)=O)ccc21 (stereo not drawn) | i | i | i | i | i | i
COc1ccccc1NC1=CC(=O)CC(c2ccccc2)C1 (stereo not drawn) | i | i | i | i | i | i
CC(=O)N1CCN(c2ccc(NC(=O)c3ccc(C)c([N+](=O)[O-])c3)cc2)CC1 | 18.3 | i | i | i | i | i
CCN(CC)CC#CCC1(O)c2ccccc2-c2ccccc21 | i | i | i | i | i | i
CC(=O)Nc1ccc(/C(C)=N/Nc2nc(N3CCOCC3)nc(N3CCOCC3)n2)cc1 | i | i | i | i | i | i
O=C(C1CC1)n1cc(C(=S)N2CCOCC2)c2ccccc21 | i | i | 21 | i | i | i
Fc1cc(Cl)ccc1Nc1nc(NCc2ccccc2)nc2ccsc12 | i | i | i | i | i | i
NCCC(=O)N1c2ccccc2Sc2ccc(Cl)cc21 | i | 38 | i | i | i | 61
O=C(c1ccc(S(=O)(=O)c2cccc(Cl)c2)c([N+](=O)[O-])c1)N1CCN(c2ccccn2)CC1 | i | 44 | i | i | i | 52
CCc1cc(C(=O)OC)c(NC(=O)c2ccoc2C)s1 | i | i | i | i | i | i
NC(=O)CCC(NC(=O)OCc1ccccc1)C(=O)OCC(=O)c1ccccc1 (stereo not drawn) | i | i | i | i | i | i
COc1ccc(NS(=O)(=O)N2CCOCC2)cc1 | i | i | i | i | i | i
COc1ccc(OC)c(NC(=O)c2nc(S(=O)(=O)Cc3ccccc3)ncc2Cl)c1 | i | 44.3 | i | i | i | i
COc1ccc(OCC(O)CN2CCC(CN3C(=O)c4cccc5cccc(c45)C3=O)CC2)cc1 (stereo not drawn) | i | 27 | i | i | i | i
O=C(NCCO)c1ccc(-c2cnc3cccnn23)cc1 | i | i | i | i | i | i
CCCCCCCCn1c2c(c(=N)c3ccccc31)CCC2 | i | 58 | i | i | i | 48
COc1ccccc1CNC(=O)C1CC(c2ccccc2[N+](=O)[O-])=NO1 (stereo not drawn) | 20.7 | i | i | i | i | i
CCCCNC(=O)c1cc(-c2ccccc2)sc1N | 21 | i | i | i | i | i
CCC(=O)N1CCC1(C)C(=O)Nc1ncc(C)s1 (stereo not drawn) | i | i | 19 | i | i | i
S=c1[nH]nc(CN2CCCC2)n1Cc1ccccc1 | i | i | i | i | i | i
CN(C)CCCNCCCNC(=O)/C(=N\O)c1ccccc1 | i | i | 33 | i | i | i
NC(Cc1ccc(F)cc1)c1csc(Nc2ccc(C(F)(F)F)cn2)n1 (stereo not drawn) | i | i | i | i | i | i
O=C(O)c1ccc(Cl)c(S(=O)(=O)N(Cc2ccccc2)c2ccccc2)c1 | i | i | i | i | i | i
CCOc1ccc(OCC)c(NC(=O)CN2CCN(c3ccc(C)cc3C)CC2)c1 | i | i | 20 | i | i | i
CC(=O)N1CCOc2ccc(S(=O)(=O)N(C)c3ccc(C)cc3)cc21 | i | 29.1 | i | i | i | i
